MBD2 DNA inh: inhibitors of MBD2 binding to methylated DNA, primary screen, biochemical, TR-FRET, DNA-binding domain, human | Methyl-CpG-binding domain protein 2 (Homo sapiens), Q9UBB5 | MBD2 binding to methylated oligonucleotide | inhibition, % at 4.4 µM | 370,000 compounds, 0.31% hits; in the data active = inhibition above about 13%
TDP2 inh: human TDP2 enzyme inhibitors, primary screen, biochemical, epi absorbance, recombinant enzyme. Tyrosyl-DNA phosphodiesterase 2 (Homo sapiens), O95551. T5PNP hydrolysis, p-nitrophenol absorbance 415 nm. inhibition, % at 12.8 µM. 370,000 compounds, 0.34% hits;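 active = inhibition above the mean of all tested compounds plus 3 SD, set per campaign, cut at about 25% in these data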;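 also: 0% = DMSO with enzyme and 100% = buffer with substrate but no TDP2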
Target sequence (O95551 whole entry, looked up): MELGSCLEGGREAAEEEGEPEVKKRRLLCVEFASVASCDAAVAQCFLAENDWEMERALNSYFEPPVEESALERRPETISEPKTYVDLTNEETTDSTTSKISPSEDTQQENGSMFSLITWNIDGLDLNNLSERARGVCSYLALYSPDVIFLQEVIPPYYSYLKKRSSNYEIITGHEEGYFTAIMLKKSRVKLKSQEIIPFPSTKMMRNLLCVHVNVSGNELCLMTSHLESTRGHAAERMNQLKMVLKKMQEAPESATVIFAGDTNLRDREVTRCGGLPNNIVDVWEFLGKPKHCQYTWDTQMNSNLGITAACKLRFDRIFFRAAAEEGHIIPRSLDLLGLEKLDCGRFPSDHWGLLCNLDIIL
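System – recombinant human TDP2 · Quantity – TDP2 enzyme at 120 nM final · Doses – single concentration, 12.8 µM nominal, with 1% DMSO · Incubation – 2 h at 37 °C · Measured by – epi absorbance of p-nitrophenol freed from T5PNP by hydrolysis · Read-out – % inhibition relative to enzyme-containing and enzyme-free wells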
LEDGF integ inh: blockers of LEDGF/p75-dependent integrase strand transfer – biochemical, TR-FRET, high throughput, primary screen. HIV-1 integrase (with human LEDGF/p75). AID 743269, 2014. inhibition, % at 3.7 µM. TR-FRET IN-LEDGF/p75 DNA integration, Eu/Cy5. 370,000 compounds, 0.64% hits;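 active = inhibition above the screen-wide mean plus 3 SD, cut at about 13% in these data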;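 also: signal is the Cy5 over europium emission ratio at 671 and 618 nm; 0% = plate median of compound wells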
UHRF1 binding: UHRF1 methylated DNA binding inhibitors, primary screen, counter-screen for MBD2 inhibitor project, biochemical, TR-FRET, human UHRF1, single concentration | UHRF1 binding to methylated oligo | inhibition, % at 4.4 µM | 370,000 compounds, 0.75% hits | AID 687016, 2013; in the data active = inhibition above about 21%;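 also: UHRF1 SRA domain binding a hemimethylated CpG hairpin DNA probe; 0% = median of test compound wells and 100% = reference inhibitor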
TDP2 confirm: human TDP2 enzyme inhibitors, retest, confirmation, biochemical, epi absorbance, recombinant enzyme. shares compounds with TDP2 inh. absorbance read-out. inhibition, % at 12.8 µM. 1,100 compounds, 22% hits; in the data active = inhibition above about 25%;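 also: 0% = vehicle with enzyme and 100% = no enzyme buffer only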
IN multimer up: HIV-1 IN multimer formation enhancers, counter-screen for LEDGF/p75 integration inhibitor project, biochemical, TR-FRET; shares compounds with LEDGF integ inh; TR-FRET HIV-1 integrase multimerization; activation, % at 7.7 µM; 2,000 compounds, 17% hits; AID 1053131, 2014; in the data active = activation above about 8.9%
TRFRET interf: TR-FRET optical interference artefacts, confirmation, artefact control for LEDGF/p75-dependent integration inhibitor project, biochemical, HIV-1 IN multimerization; shares compounds with LEDGF integ inh; 2,000 tested, under 10 active; inhibition, % at 7.7 µM; TR-FRET optical interference counterscreen;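 active = inhibition above the mean over all tested compounds plus 3 SD, which no compound reached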;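 also: 0% = integrase with antibodies and DMSO and 100% = antibodies without integrase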
IN-LEDGF confirm: inhibitors of HIV-1 IN-LEDGF/p75 DNA integration, confirmation, biochemical, TR-FRET | AID 1053136, 2014 | TR-FRET LEDGF/p75-dependent HIV-1 integration | 2,000 compounds, 36% hits | inhibition, % at 3.7 µM | shares compounds with LEDGF integ inh; in the data active = inhibition above about 14%
Numbers without * were called inactive; nt = not tested or not shown. This is a sample that favours compounds with a hit; in the whole collection about 1.6% have one here.

SMILES	MBD2 DNA inh	TDP2 inh	LEDGF integ inh	UHRF1 binding	TDP2 confirm	IN multimer up	TRFRET interf	IN-LEDGF confirm
Cc1ccc(C)c(-n2c3nc(=O)[nH]c(=O)c-3cc3cc([N+](=O)[O-])ccc32)c1	-4	52*	21*	10	40*	-3	10	21*
CCC(=Nc1ccc(N)cc1)C1=C(O)C(C(=O)OC)C(C)(C)CC1=O (stereo not given)	-2	55*	32*	21*	17	20*	-72	7
Cc1cccn2c(CN3CCNC(=O)CC3)c(C(=O)N(C)CCc3ccccc3)nc12	6	-3	3	0	nt	nt	nt	nt
N#Cc1c(NC(=O)c2ccc(Br)o2)n(-c2ccccc2)c2nc3ccccc3nc12	-1	28*	7	6	60*	nt	nt	nt
Nn1cnnc1N/N=C/c1ccc(F)cc1	5	64*	65*	6	-5	-1	2	-6
CCC(C)NC(=O)Cn1cc(S(=O)(=O)N2CCCC2)c(S(=O)(=O)N2CCCC2)c1 (stereo not given)	-2	18	0	0	nt	nt	nt	nt
O=C(/C=C/c1ccco1)Nc1nc(-c2ccccc2)cs1	3	5	-1	1	nt	nt	nt	nt
Cc1cc[n+](C2=C([O-])c3ccccc3C(=O)/C2=N\S(=O)(=O)c2cccs2)cc1C	-8	0	6	1	nt	nt	nt	nt
COc1ccc(CNc2c(C(=O)O)cnc3c2cnn3C)cc1	-3	-1	1	0	nt	nt	nt	nt
O=C(c1cccnc1)N1CCN(Cc2ccc3ccccc3c2)CC1	2	31*	-3	-4	0	nt	nt	nt
COc1ccc(Br)cc1C(=O)Nc1ccccc1N1CCN(C(=O)c2ccccc2)CC1	1	-6	0	0	nt	nt	nt	nt
O=C1C(Nc2cccc(O)c2)=C(N2CCCCC2)C(=O)c2ccccc21	-6	51*	20*	13	52*	-1	4	37*
O=S(=O)(Nc1c(O)ccc2ccccc12)c1ccc(F)cc1	-1	25*	-1	3	-3	nt	nt	nt
COc1cccc(-c2cc(=O)[nH][nH]2)c1	0	77*	21*	7	0	4	-21	8
COc1ccc(-n2nc(C(=O)NCc3ccco3)c3ccccc3c2=O)cc1	4	9	-1	1	nt	nt	nt	nt
COc1ccc(S(=O)(=O)n2nc(OC(=O)c3ccccc3)cc2N)cc1	-6	0	1	-1	nt	nt	nt	nt
C=CCNC(=S)NNC(=O)c1ccc(OC(C)C)cc1	-4	3	2	-1	nt	nt	nt	nt
CN1CCN(S(=O)(=O)c2ccc3c(c2)CC(=O)N3C)CC1	-4	21	-2	-3	nt	nt	nt	nt
CC(C)COCc1ccc(O)c2ncccc12	-2	4	-2	14	nt	nt	nt	nt
CC(C)c1ccc(NC(=O)C2C3C=CC4(O3)C2C(=O)N(CCN2CCOCC2)C4C(=O)NC2CCCCC2)cc1 (stereo not given)	-1	-13	4	4	nt	nt	nt	nt
COc1cc(NC2CCCCC2O)c2nc(-c3ccc(Cl)cc3)ccc2c1 (stereo not given)	-9	33*	12	-9	-2	nt	nt	nt
CCn1cc(CN2CCCC(CNS(=O)(=O)c3ccc(OC)cc3)C2)cn1 (stereo not given)	-4	-1	0	1	nt	nt	nt	nt
O=C(/C=C/c1ccc(O)cc1)c1ccc(NC2=C(N3CCCCC3)C(=O)c3ccccc3C2=O)cc1	-5	49*	15*	9	45*	4	-13	30*
Clc1ccccc1N=Nc1ccccn1	-1	42*	25*	5	27*	1	-4	16*
CCOc1cccc(-c2cc(=O)[nH][nH]2)c1	2	45*	29*	0	10	2	-6	4
SMILES	MBD2 DNA inh	TDP2 inh	LEDGF integ inh	UHRF1 binding	TDP2 confirm	IN multimer up	TRFRET interf	IN-LEDGF confirm
C=C(C)CSc1nnc2[nH]c(=O)cc(N)n12	3	-4	-5	4	nt	nt	nt	nt
CCCCC[C@@H]1C=C(C(=O)O)[C@H](c2ccc(CC)cc2)N1S(=O)(=O)c1ccc(C)cc1	-1	4	-3	2	nt	nt	nt	nt
CCCC1(c2ccccc2)NC(=O)N(CC(=O)Nc2cc(C)on2)C1=O (stereo not given)	6	-3	-3	2	nt	nt	nt	nt
Cc1nonc1N1CCN(Cc2cn[nH]c2-c2ccc3c(c2)OCO3)CC1	3	-9	53*	1	nt	0	2	0
Oc1cc(O)c2c(c1)O[C@H](c1ccc(O)c(O)c1)[C@@H](O)C2	1	0	8	2	nt	nt	nt	nt
CCCCC(=O)NNC(=O)CC(=O)Nc1ccccc1C(=O)O	0	15	-3	2	nt	nt	nt	nt
O=C(CNc1cccc2ccccc12)N/N=C/C(Br)=C/c1ccccc1	-4	38*	12	0	-1	nt	nt	nt
CC(=O)Nc1ccc(OCC(=O)N2CCC(Cc3ccccc3)CC2)cc1	7	-3	5	7	nt	nt	nt	nt
Cc1cc(C)c(C)c(S(=O)(=O)N2CCSCC2)c1C	-2	-12	2	0	nt	nt	nt	nt
CCN(CC)c1cc(Cl)c2nonc2c1N	-3	33*	-3	-9	9	nt	nt	nt
Cc1cnc(CNC(=O)c2ccc3sc([C@@H]4O[C@H](CO)[C@H](O)[C@H](O)[C@H]4O)nc3c2)cn1	0	10	5	-1	nt	nt	nt	nt
COc1ccccc1/C=C/C=N/n1c(-c2ccc(F)cc2)n[nH]c1=S	1	-6	-5	4	nt	nt	nt	nt
CCCCC(CCC(=O)O)(C(=O)OCC)c1csc(N)n1 (stereo not given)	-2	-7	0	-2	nt	nt	nt	nt
CCOc1cc(/C=C2/C(=O)N(c3ccccc3)N=C2C)ccc1OC(=O)c1ccco1	10	77*	25*	18	29*	1	-5	7

Compound activity (PubChem)
